Publication PMC11564230 (Clinical Drug Investigation, 2024)
Each block holds one compound with its values, some of them ahead of it.

Legend:
[1] = insulin-naïve T2DM, phase 3 ONWARDS 1 and 3; cited from earlier work
[2] = Safety in the clinical study; type: in vivo, human; settings: for AEs of severity Mild, % / AEs of severity Moderate, % / AEs of severity Severe, % / AEs with outcome Recovered/resolved, % / AEs with outcome Recovering/resolving, % / AEs with relationship to study product Possible, % / AEs with relationship to study product Probable, % / AEs with relationship to study product Unlikely, % / Decreased appetite, % / Gastrointestinal disorders (SOC), % / General disorders and administration site conditions (SOC), % / Headache, % / Metabolism and nutrition disorders (SOC), % / Nausea, % / Nervous system disorders (SOC), % / Serious AEs, % / Vomiting, % / Treatment emergent AEs, %: percent of individuals; for Overall tolerability in the clinical study: T2DM
Summary of the method: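 Adverse events and hypoglycaemia recorded continuously; treatment-emergent if from dosing to 35 days post-dose. Hypoglycaemia was BG-confirmed (BG < 2.8 mmol/L, i.e. PG < 3.1 mmol/L) or severe (needing assistance). Antibody samples taken pre-dose and at days 14, 28 and 35; validated assays. Anti-icodec-positive samples tested for human insulin cross-reactivity. Descriptive statistics.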

[3] = Clinical single-dose pharmacokinetics of semaglutide in plasma; type: in vivo, human; settings: T2DM, single s.c. dose 0.5 mg semaglutide
Summary of the method: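 Same crossover design in T2DM adults: single s.c. dose of 1 mg/mL (243 nmol/mL) product, 6–9 week washout. EDTA plasma drawn pre-dose to 840 h (35 days), kept on ice 10 min, spun 1500g 10 min 4 °C, stored −20 °C. Measured by validated LC-MS/MS. Log-transformed Cmax analysed by linear normal model with treatment, period and participant as fixed effects.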

[4] = Clinical single-dose pharmacokinetics of insulin icodec in serum; type: in vivo, human; settings: T2DM, single s.c. dose 175 U icodec
Summary of the method: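 T2DM adults (18–64 y, metformin ± one OAD, 80–120 kg, HbA1c 6.0–8.5%) in a randomised, double-blind, three-period crossover. Single s.c. dose of 700 U/mL product; washout 6–9 weeks. Serum sampled pre-dose to 840 h, clotted 30 min at RT, spun 1500g 10 min 4 °C, stored −20 °C; validated LOCI. Log Cmax fitted by linear model (treatment, period, participant fixed); tmax descriptive.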

[5] = number of events, treatment emergent

Compound: insulin degludec
Rate of clinically significant or severe hypoglycaemia [1]: < 1 episode per patient-year of exposure

Maximum concentration after single dose (Cmax,SD,Semaglutide), LS mean ([3]; plasma, LS mean, N 30/28): 8 nM
Median time to maximum semaglutide concentration after single dose (tmax,SD,Semaglutide) ([3]; median): 84 h
Compound: CC[C@H](C)[C@H](NC(=O)[C@H](Cc1ccccc1)NC(=O)[C@H](CCC(=O)O)NC(=O)[C@H](CCCCNC(=O)COCCOCCNC(=O)COCCOCCNC(=O)CC[C@H](NC(=O)CCCCCCCCCCCCCCCCC(=O)O)C(=O)O)NC(=O)[C@H](C)NC(=O)[C@H](C)NC(=O)[C@H](CCC(N)=O)NC(=O)CNC(=O)[C@H](CCC(=O)O)NC(=O)[C@H](CC(C)C)NC(=O)[C@H](Cc1ccc(O)cc1)NC(=O)[C@H](CO)NC(=O)[C@H](CO)NC(=O)[C@@H](NC(=O)[C@H](CC(=O)O)NC(=O)[C@H](CO)NC(=O)[C@@H](NC(=O)[C@H](Cc1ccccc1)NC(=O)[C@@H](NC(=O)CNC(=O)[C@H](CCC(=O)O)NC(=O)C(C)(C)NC(=O)[C@@H](N)Cc1cnc[nH]1)[C@@H](C)O)[C@@H](C)O)C(C)C)C(=O)N[C@@H](C)C(=O)N[C@@H](Cc1c[nH]c2ccccc12)C(=O)N[C@@H](CC(C)C)C(=O)N[C@H](C(=O)N[C@@H](CCCNC(=N)N)C(=O)NCC(=O)N[C@@H](CCCNC(=N)N)C(=O)NCC(=O)O)C(C)C [Semaglutide, semaglutide]
Participants positive for anti-semaglutide antibodies ([2]; assessed following IcoSema administration): No participants were positive
AEs of severity Mild, % ([2]; treatment emergent): (57.1) %
AEs of severity Moderate, % ([2]; treatment emergent): (17.9) %
AEs of severity Severe, % ([2]; treatment emergent): (0.0) %
AEs with outcome Recovered/resolved, % ([2]; treatment emergent): (60.7) %
AEs with outcome Recovering/resolving, % ([2]; treatment emergent): (0.0) %
AEs with relationship to study product Possible, % ([2]; treatment emergent): (28.6) %
AEs with relationship to study product Probable, % ([2]; treatment emergent): (42.9) %
AEs with relationship to study product Unlikely, % ([2]; treatment emergent): (21.4) %
Decreased appetite, % ([2]; treatment emergent): (17.9) %
Gastrointestinal disorders (SOC), % ([2]; treatment emergent): (42.9) %
General disorders and administration site conditions (SOC), % ([2]; treatment emergent): (14.3) %
Headache, % ([2]; treatment emergent): (7.1) %
Metabolism and nutrition disorders (SOC), % ([2]; treatment emergent): (21.4) %
Nausea, % ([2]; treatment emergent): (21.4) %
Nervous system disorders (SOC), % ([2]; treatment emergent): (17.9) %
Serious AEs, % ([2]; treatment emergent): (0.0) %
Vomiting, % ([2]; treatment emergent): (7.1) %
Treatment emergent AEs, % ([2]; until 35 days after dosing): (60.7) %
Overall tolerability in the clinical study ([2]; single s.c. dose): well-tolerated

Compound: insulin icodec
Maximum concentration after single dose (Cmax,SD,Icodec), LS mean ([4]; serum, LS mean, N 30/28): 95 nM
Median time to maximum icodec concentration after single dose (tmax,SD,Icodec) ([4]; median): 24 h
Rate of clinically significant or severe hypoglycaemia [1]: < 1 episode per patient-year of exposure
Treatment-emergent BG confirmed hypoglycaemic episodes ([2]; BG < 2.8 mmol/L, PG < 3.1 mmol/L, single s.c. dose, until 35 days after dose): three
Participants positive for anti-icodec antibodies at least once during the study ([2]; assessed following IcoSema and icodec administration): 13 participants
AEs of severity Mild, E [2, 5]: 23
AEs of severity Moderate, E [2, 5]: 6
AEs of severity Severe, E [2, 5]: 1
AEs with outcome Recovered/resolved, E [2, 5]: 30
AEs with outcome Recovering/resolving, E [2, 5]: 0
AEs with relationship to study product Possible, E [2, 5]: 14
AEs with relationship to study product Probable, E [2, 5]: 4
AEs with relationship to study product Unlikely, E [2, 5]: 12
Decreased appetite, E [2, 5]: 3
Gastrointestinal disorders (SOC), E [2, 5]: 5
General disorders and administration site conditions (SOC), E [2, 5]: 2
Headache, E [2, 5]: 5
Metabolism and nutrition disorders (SOC), E [2, 5]: 3
Nausea, E [2, 5]: 0
Nervous system disorders (SOC), E [2, 5]: 5
Serious AEs, E [2, 5]: 1
Vomiting, E [2, 5]: 0
Treatment emergent AEs, E ([2]; number of events, until 35 days after dosing): 30
Participants positive for anti-icodec antibodies cross-reacting to human insulin at least once ([2]; of the anti-icodec antibody positive participants): 12 participants
AEs of severity Mild, % ([2]; treatment emergent): (42.9) %
AEs of severity Moderate, % ([2]; treatment emergent): (17.9) %
AEs of severity Severe, % ([2]; treatment emergent): (3.6) %
AEs with outcome Recovered/resolved, % ([2]; treatment emergent): (53.6) %
AEs with outcome Recovering/resolving, % ([2]; treatment emergent): (0.0) %
AEs with relationship to study product Possible, % ([2]; treatment emergent): (28.6) %
AEs with relationship to study product Probable, % ([2]; treatment emergent): (10.7) %
AEs with relationship to study product Unlikely, % ([2]; treatment emergent): (32.1) %
Decreased appetite, % ([2]; treatment emergent): (10.7) %
Gastrointestinal disorders (SOC), % ([2]; treatment emergent): (14.3) %
General disorders and administration site conditions (SOC), % ([2]; treatment emergent): (7.1) %
Headache, % ([2]; treatment emergent): (14.3) %
Metabolism and nutrition disorders (SOC), % ([2]; treatment emergent): (10.7) %
Nausea, % ([2]; treatment emergent): (0.0) %
Nervous system disorders (SOC), % ([2]; treatment emergent): (14.3) %
Serious AEs, % ([2]; treatment emergent): (3.6) %
Vomiting, % ([2]; treatment emergent): (0.0) %
Treatment emergent AEs, % ([2]; until 35 days after dosing): (53.6) %
Overall tolerability in the clinical study ([2]; single s.c. dose): well-tolerated
